Reference: ChEMBL document CHEMBL1135936, “6-[2-(Phosphonomethoxy)alkoxy]pyrimidines with antiviral activity” (J Med Chem, 2002)
Converted amounts (≈) assume the structure as drawn.

How the values were obtained:
unidentified adenovirus = test: Effective concentration for the inhibition of adenovirus; assay type: functional, organism-based
Outline: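 HEL fibroblasts, confluent, infected on day 0 with 100 CCID50 of human adenovirus type 2 or type 3. After 2 h adsorption at 37 °C, virus was removed and replaced by serial compound dilutions. Cytopathic effect was scored microscopically on day 7-10 p.i. to derive EC50 and minimum cytotoxic concentration.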

CCRF-CEM [1] = test: In vitro cytotoxicity against CCRF-CEM lymphoblastoid cells; assay type: functional, Homo sapiens
Outline: (§1)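 Cells were grown for 72 h at a constant compound concentration of 10 µM, then counted. Growth inhibition is given relative to cell counts in control cultures grown in medium without compound. Lines: mouse L1210 and L929, human HeLaS3 and CCRF-CEM.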

CCRF-CEM [2] = test: Inhibition of Human immunodeficiency virus (HIV) -1 III B strain induced cytopathicity in CEM cell line; assay type: functional, cell-based
Outline: (§2)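 CEM cells were infected with 100 CCID50 per mL of HIV-1 (IIIB) or HIV-2 (ROD). Cells were seeded into wells containing dilutions of compound and incubated 4 days at 37 °C. CEM giant cell formation was then examined microscopically.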

CCRF-CEM [3] = test: Inhibition of Human immunodeficiency virus (HIV)-2 ROD strain induced cytopathicity in CEM cell line; assay type: functional, cell-based; outline: as §2
[4] = test system: Moloney murine sarcoma virus; test: Inhibition of moloney sarcoma virus (MSV) induced cytopathicity in C3H/3T3 embryo fibroblast cells; assay type: functional, organism-based
Outline: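 C3H/3T3 murine embryo fibroblasts were seeded in 48-well plates and infected 24 h later with 80 focus-forming units of MSV. MSV stock was prepared from tumours in NMRI mice. Virus adsorbed for 10-120 min at 37 °C, then fresh medium with compound dilutions was added. Transformation was examined microscopically after 6 days.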

E6SM [5] = test: Inhibition of Herpes simplex virus-1, KOS strain induced cytopathicity in E6SM cell line; assay type: functional, cell-based; details: Homo sapiens
Outline: (§3)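 Inhibition of virus-induced cytopathicity in confluent cell cultures in 96-well plates inoculated with 100 CCID50 of virus; 1 CCID50 is the virus dose infecting 50% of cultures. EC50 is based on reduction of cytopathicity.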

E6SM [6] = test: Inhibition of Herpes simplex virus-2 (G strain) induced cytopathicity in E6SM cell line; assay type: functional, cell-based; details: Homo sapiens; outline: as §3
E6SM [7] = test: Inhibition of thymidine kinase deficient Herpes simplex virus-1 VMW 1837 strain induced cytopathicity in E6SM cell line; assay type: functional, cell-based; details: Homo sapiens; outline: as §3
Human alphaherpesvirus 3 = test: Inhibition of Thymidine kinase deficient (TK-) Varicella-Zoster virus (VZV) 07/1 strain induced cytopathicity n HEL cell line; assay type: functional, organism-based; details: Human alphaherpesvirus 3, tk-07, HEL; outline: as §3
HEL [8] = test: Inhibition of Thymidine kinase deficient (TK-) Varicella-Zoster virus (VZV) YS/R strain induced cytopathicity in HEL cell line; assay type: functional, cell-based; details: Homo sapiens; outline: as §3
HEL [9] = test: Inhibition of Varicella-Zoster virus (VZV) OKA strain induced cytopathicity in HEL cell line; assay type: functional, cell-based; details: Homo sapiens; outline: as §3
HEL [10] = test: Inhibition of Varicella-Zoster virus (VZV) YS strain induced cytopathicity in HEL cell line; assay type: functional, cell-based; details: Homo sapiens; outline: as §3
HeLa = test: In vitro cytotoxicity against human cervix carcinoma HeLa S3 cells; assay type: functional; parameters: concentration or dose not given beside the values; outline: as §1
L929 [11] = test: In vitro cytotoxicity against murine L929 cells; assay type: functional, Mus musculus; parameters: concentration or dose not given beside the values; outline: as §1
L1210 [12] = test: In vitro cytotoxicity against L1210 mouse leukemia cells; assay type: functional; parameters: concentration or dose not given beside the values; outline: as §1
CCRF-CEM [13] = test: In vitro cytotoxicity against CCRF-CEM T lymphoblastoid cells; assay type: functional, Homo sapiens; parameters: concentration or dose not given beside the values; outline: as §1
CCRF-CEM [14] = test: Inhibitory activity against CCRF-CEM cells; assay type: functional, cell-based; details: Homo sapiens
Outline: (§4)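 CCRF-CEM, L1210 and L929 cells were grown with compound for 72 h and then counted. Cell growth inhibition is expressed relative to untreated control cultures, and IC50 is given in µM.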

L1210 [15] = test: Inhibitory activity against L1210 cells; assay type: functional, cell-based; details: Mus musculus; outline: as §4
L929 [16] = test: Inhibitory activity against L929 cells; assay type: functional, cell-based; details: Mus musculus; outline: as §4
HEL [17] = test: Inhibitory activity against HEL cell proliferation; assay type: functional, cell-based; details: Homo sapiens

SMILES | EC50 (unidentified adenovirus) | Control (CCRF-CEM [1]) | EC50 (CCRF-CEM [2]) | EC50 (CCRF-CEM [3]) | EC50 [4] | EC50 (E6SM [5]) | EC50 (E6SM [6]) | EC50 (E6SM [7]) | EC50 (Human alphaherpesvirus 3) | EC50 (HEL [8]) | EC50 (HEL [9]) | EC50 (HEL [10]) | Control (HeLa) | Control (L929 [11]) | Control (L1210 [12]) | Control (CCRF-CEM [13]) | IC50 (CCRF-CEM [14]) | IC50 (L1210 [15]) | IC50 (L929 [16]) | IC50 (HEL [17])
Nc1ncnc2c1ncn2C[C@@H](CO)OCP(=O)(O)O | 0.24 µg/mL (≈ 0.792 µM) |  |  |  |  |  |  |  |  |  |  |  |  |  |  |  |  |  |  | 
Nc1cc(OCCOCP(=O)(O)O)ncn1 |  | 95% | > 100 µg/mL | > 100 µg/mL | 13 µg/mL (≈ 52.2 µM) | > 16 µg/mL | > 16 µg/mL | > 16 µg/mL | > 50 µg/mL | > 50 µg/mL | > 50 µg/mL | > 50 µg/mL | 86% | 84% | 81% |  |  |  |  | 
CN(C)c1cc(=O)n(CCOCP(=O)(O)O)c(N)n1 |  |  | > 100 µg/mL | > 100 µg/mL | 105 µg/mL (≈ 359 µM) | > 80 µg/mL | > 80 µg/mL | > 80 µg/mL | > 50 µg/mL | > 50 µg/mL | > 50 µg/mL | > 50 µg/mL | 92% | 99% | 90% | 98% |  |  |  | 
CSc1nc(N)cc(OCCOCP(=O)(O)O)n1 |  |  | 51 µg/mL (≈ 173 µM) | 33 µg/mL (≈ 112 µM) | > 40 µg/mL | > 80 µg/mL | > 80 µg/mL | > 80 µg/mL | > 50 µg/mL | > 50 µg/mL | > 50 µg/mL | > 50 µg/mL | 79% | 92% | 96% | 87% |  |  |  | 
Nc1cc(=O)n(CCOCP(=O)(O)O)c(N)n1 |  |  | 80 µg/mL (≈ 303 µM) | 25 µg/mL (≈ 94.6 µM) | 2.92 µg/mL (≈ 11.1 µM) | 240 µg/mL (≈ 908 µM) | > 400 µg/mL | > 400 µg/mL | > 50 µg/mL | > 50 µg/mL | 32 µg/mL (≈ 121 µM) | > 50 µg/mL | 93% | 96% | 76% | 95% |  |  |  | 
Nc1nc(O)cc(NC2CC2)n1 |  |  | > 100 µg/mL | > 100 µg/mL | 133 µg/mL (≈ 800 µM) | > 400 µg/mL | > 400 µg/mL | > 400 µg/mL | > 50 µg/mL | > 50 µg/mL | > 50 µg/mL | > 50 µg/mL |  |  |  |  |  |  |  | 
Nc1cc(OCCOCP(=O)(O)O)nc(N)n1 |  |  | 0.8 µg/mL (≈ 3.03 µM) | 0.43 µg/mL (≈ 1.63 µM) | 0.04 µg/mL (≈ 0.151 µM) | 6.5 µg/mL (≈ 24.6 µM) | 24 µg/mL (≈ 90.8 µM) | 9.6 µg/mL (≈ 36.3 µM) | 2.5 µg/mL (≈ 9.46 µM) | 1.6 µg/mL (≈ 6.06 µM) | 1.2 µg/mL (≈ 4.54 µM) | 1.1 µg/mL (≈ 4.16 µM) | 89% | 61% | 62% | 63% | 12.4 µM | 25 µM | 25 µM | 50 µg/mL (≈ 189 µM)
CC(C)OP(=O)(COCCSc1cc(N)nc(N)n1)OC(C)C |  |  | 47 µg/mL (≈ 129 µM) | 52 µg/mL (≈ 143 µM) |  | > 400 µg/mL | > 400 µg/mL | > 400 µg/mL | > 50 µg/mL | > 50 µg/mL | > 50 µg/mL | > 50 µg/mL |  |  |  |  |  |  |  | 
Nc1cc(O)ncn1 |  |  | > 100 µg/mL | > 100 µg/mL |  | > 400 µg/mL | > 400 µg/mL | > 400 µg/mL | > 50 µg/mL | > 50 µg/mL | > 50 µg/mL | > 50 µg/mL |  |  |  |  |  |  |  | 
Nc1nc(NC2CC2)cc(=O)n1CCOCP(=O)(O)O |  |  | > 100 µg/mL | > 100 µg/mL |  | > 16 µg/mL | > 16 µg/mL | > 16 µg/mL | > 50 µg/mL | > 50 µg/mL | > 50 µg/mL | > 50 µg/mL |  |  |  |  |  |  |  | 
Nc1nc(OCCOCP(=O)(O)O)cc(OCCOCP(=O)(O)O)n1 |  |  | 57 µg/mL (≈ 141 µM) | 80 µg/mL (≈ 198 µM) | 43 µg/mL (≈ 107 µM) | 240 µg/mL (≈ 595 µM) | > 400 µg/mL | 240 µg/mL (≈ 595 µM) | > 50 µg/mL | > 50 µg/mL | 50 µg/mL (≈ 124 µM) | > 50 µg/mL | 72% | 56% | 77% | 109% |  |  |  | 
